Compounds with a hit are over-represented: about 3% of the library has one in this group of screens.
aDG glyco up: increases alpha dystroglycan glycosylation; activation, % at 10 µM; Pro5-aDG cells, alpha-DG glycosylation AlphaScreen (IIH6); 0% Pro5, 100% B10-LARGE cell signal; 360,000 tested, 0.22% active;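 active = activation of at least 8% versus controls, or a plate z-score of at least 8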;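 note: Pro5 are CHO cells carrying HIG-tagged alpha-DG that lacks glycosylation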
GC-A act: GC-A (human) enzyme activation; P16066; HEK293 GC-A cells, cGMP TR-FRET, EC30 ANP; 0% at EC30 ANP, 100% saturating ANP; activation, % at 10 µM; 370,000 tested, 0.14% active; in the data active = activation above about 40%
Target sequence (P16066 whole entry, looked up): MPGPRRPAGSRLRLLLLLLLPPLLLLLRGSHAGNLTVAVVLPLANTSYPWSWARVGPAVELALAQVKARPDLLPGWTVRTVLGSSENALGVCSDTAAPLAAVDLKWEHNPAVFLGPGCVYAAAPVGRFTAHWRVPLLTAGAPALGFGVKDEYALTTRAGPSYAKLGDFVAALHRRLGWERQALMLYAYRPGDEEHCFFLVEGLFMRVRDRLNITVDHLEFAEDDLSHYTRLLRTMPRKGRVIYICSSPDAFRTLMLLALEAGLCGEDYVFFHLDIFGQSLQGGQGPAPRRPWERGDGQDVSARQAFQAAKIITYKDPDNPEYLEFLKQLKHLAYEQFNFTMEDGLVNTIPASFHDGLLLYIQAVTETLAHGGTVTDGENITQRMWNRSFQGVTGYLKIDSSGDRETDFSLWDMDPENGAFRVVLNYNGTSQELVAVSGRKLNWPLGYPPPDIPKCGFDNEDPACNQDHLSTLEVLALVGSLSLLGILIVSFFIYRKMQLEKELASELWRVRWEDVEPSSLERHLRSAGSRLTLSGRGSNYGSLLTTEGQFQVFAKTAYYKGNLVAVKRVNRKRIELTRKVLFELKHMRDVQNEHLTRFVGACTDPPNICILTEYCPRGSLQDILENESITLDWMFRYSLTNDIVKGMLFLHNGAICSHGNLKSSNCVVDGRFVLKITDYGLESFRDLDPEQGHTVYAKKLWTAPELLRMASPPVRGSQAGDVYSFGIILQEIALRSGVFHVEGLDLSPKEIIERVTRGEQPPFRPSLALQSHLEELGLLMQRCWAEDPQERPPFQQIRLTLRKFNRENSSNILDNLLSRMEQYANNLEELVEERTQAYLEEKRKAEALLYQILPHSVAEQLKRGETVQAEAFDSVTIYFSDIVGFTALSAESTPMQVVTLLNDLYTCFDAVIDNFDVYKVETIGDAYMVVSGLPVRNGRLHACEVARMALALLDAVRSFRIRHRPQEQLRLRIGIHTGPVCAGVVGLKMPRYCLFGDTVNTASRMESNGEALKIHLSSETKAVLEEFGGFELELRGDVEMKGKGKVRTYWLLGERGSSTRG
NPR2 activator: GC-B (human) receptor activation; P20594; HEK293-GC-B cells, CNP EC30, cGMP TR-FRET; 0% at EC30 CNP, 100% saturating CNP; activation, % at 10 µM; 370,000 tested, 0.11% active;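 active = activation at 10 µM reaching about 35% in either raw or pattern-adjusted values, limit read from the data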
GASC-1 inh: inhibitors of human GASC-1 (JMJD2C) demethylase | Q9H3R0 | GST-JMJD2C(1-420) H3K9me3 demethylation, DELFIA europium | 330,000 tested, 0.069% active | inhibition, % at 2.35 µM | AID 2099;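 active = more than half of a compound's replicate wells show inhibition beyond 50%, single wells judged on their own value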;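 note: signal counts dimethyl H3K9 product captured on neutravidin plate; 0% = median of DMSO wells and 100% = 0.3 times that DMSO median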
Lipid droplet: modulators of hepatic lipid droplet formation; AML12 mouse hepatocytes, oleate lipid droplets, BODIPY imaging; inhibition, % at 6.5 µM; 240,000 tested, 0.4% active;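 active = lipid droplet intensity inhibited by at least 50%, with more than 500 cells counted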
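Test system: AML12 hepatocytes (mouse); reagent: oleate loading, 100 µM; dosing: one dose, 6.5 µM compound; incubation: overnight exposure; signal: fluorescence imaging, 20x objective, two fields per well; read-out basis: % inhibition of corrected integrated BODIPY droplet signal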
NR3A LBD binder: modulators (binders) of human NR3A ligand-binding domain; 340,000 tested, 2.5% active; Tm shift relative to glycine control, % at 25 µM; NR3A LBD differential scanning fluorimetry, Tm shift; 0% = protein alone, 100% = glycine-bound protein; AID 1259313;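 active = melting temperature shift of at least 10% of the positive control shift, at one fixed dose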
Starred values were filed as active, the others as inactive; ? = inconclusive; nt = no result given.

SMILES	aDG glyco up	GC-A act	NPR2 activator	GASC-1 inh	Lipid droplet	NR3A LBD binder
CC1=NN(C(N)=S)C(=O)C1N=Nc1ccc(O)cc1 (stereo not drawn)	-0.1	-2.2	-3.6	-5.1	-10.7	-2.4
O=C(N/N=C/c1ccc(-c2cccc([N+](=O)[O-])c2)o1)[C@H]1C[C@@H]1c1ccccc1	-0.3	-2.4	1.2	6.5	-33.2	14.8*
CCn1c(O)c(/C=C/C=C/C=Nc2ccccc2)sc1=S	-0.2	0.6	2.8	1.5	14.7	-1.0
COc1cc(C(C(=O)NC2CCCCC2)N(C(=O)Cc2c[nH]c3ccccc23)c2ccc(C)cc2)cc(OC)c1OC (stereo not drawn)	-0.2	-31.1	-18.2	7.8	-2.9	25.8*
O=C(NC(=S)Nc1ccc(NC(=O)c2cccs2)cc1)c1cc2ccccc2o1	0.9	-1.9	1.1	4.1	-1.3	29.3*
O=C(CSc1nc2ccccc2[nH]1)Nc1nc(-c2ccc(Br)cc2)cs1	0.2	12.9	-3.7	3.2	-2.1	34.5*
O=C1CC(c2ccccc2)CN1C(=O)c1ccccc1 (stereo not drawn)	-0.1	-5.3	-0.3	0.8	nt	12.5*
COc1ccc(S(=O)(=O)Nc2ccc3c(c2)C(=O)N([C@H](C)CO)C[C@H](C)[C@H](CN(C)Cc2ccc(C(=O)O)cc2)O3)cc1	-0.1	2.4	-6.3	50.9*	nt	-0.6
CC(=O)c1ccccc1NC(=O)COC(=O)CN1C(=O)C2CCCCC2C1=O (stereo not drawn)	-0.2	-0.3	-3.0	1.4	nt	1.8
CCOC(=O)C1=C(C)N=c2s/c(=C\c3ccc(C(=O)O)cc3)c(=O)n2C1c1ccc(F)cc1 (stereo not drawn)	-0.1	-5.7	-3.0	6.2	4.5	2.7
NC(=S)n1[nH]c(-c2ccc([N+](=O)[O-])cc2)c(N=Nc2cccc([N+](=O)[O-])c2)c1=O	-0.7	4.2	1.9	-1.6	-6.6	26.5*
COc1ccc(NC(=O)c2cccc(F)c2)cc1Cl	0.8	4.0	-4.1	-7.4	0.2	10.5*
CCc1nnc(NC(=O)CN2CCOCC2)s1	-0.1	3.0	2.2	-4.8	nt	13.7*
O=C(O)c1sccc1S(=O)(=O)N1CCOCC1	-0.2	1.4	4.4	-11.3	nt	10.6*
COc1ccccc1C(=O)Nc1cc(Cl)ccc1O	0.0	4.6	-6.6	3.1	nt	10.9*
CC(=O)Nc1ccc(NC(=O)CCC(=O)OCC(=O)c2ccc(F)cc2)cc1	-0.1	1.4	0.7	-4.4	-6.2	-2.3
NC(=O)c1csc(-c2ccncc2)n1	2.1	3.9	-2.6	2.5	10.9	-0.6
CCOC(=O)/C(C#N)=N/Nc1ccc(S(=O)(=O)N2CCc3ccccc32)cc1	0.2	3.7	1.1	-7.7	-24.8	23.8*
Clc1ccc(/C=C/c2nc3ccccc3[nH]2)cc1	0.5	4.3	-0.8	-6.2	nt	12.9*
Cc1ccc(NC(=O)Cn2cc(C(=O)C3CC3)c3ccccc32)cc1	0.2	-1.0	-4.3	12.9	46.3	-0.3
COc1ccc(NS(=O)(=O)c2ccc(C)c(C(=O)N3CC(C)OC(C)C3)c2)cc1 (stereo not drawn)	-0.2	2.0	-1.9	-15.0	nt	11.5*
Nn1c(SCC(=O)Nc2ccc3c(c2)OCO3)nnc1-c1ccccc1	0.3	0.7	-0.9	8.5	12.4	2.4
COc1cccc(CNC(=O)C2CCN(S(=O)(=O)N3CCCCC3)CC2)c1	-0.1	-2.3	-1.3	2.0	nt	12.7*
CC(NC(=O)COC(=O)c1cc(NS(=O)(=O)c2ccc(Cl)c([N+](=O)[O-])c2)ccc1O)C1CC2CCC1C2 (stereo not drawn)	-0.1	-0.2	1.8	3.5	14.2	12.7*
COCCCNC(=O)Cn1cnc2sc(C)c(S(=O)(=O)N3CCN(c4ncccn4)CC3)c2c1=O	-0.2	-0.7	-0.5	-3.8	3.3	0.7
SMILES	aDG glyco up	GC-A act	NPR2 activator	GASC-1 inh	Lipid droplet	NR3A LBD binder
COC(=O)[C@]12C[C@H](CC(=O)NCc3ccc(OC)c(OC)c3)C(=O)N(Cc3ccco3)C1=C[C@H](C(C)C)O[C@@H]2C1CC1	nt	2.3	9.9	nt	nt	nt
Cc1cc(C(=O)COC(=O)CC(NC(N)=O)c2ccc(Cl)cc2)c(C)n1C (stereo not drawn)	0.1	1.5	3.1	2.9	nt	-0.3
COc1ccc(C)cc1NC(=O)C1CCCN(S(=O)(=O)c2ccc3[nH]c(=O)ccc3c2)C1 (stereo not drawn)	0.3	0.1	-0.9	11.1	1.1	14.8*
Cc1noc(C)c1C(=O)OCC(=O)NC1CCCCC1C (stereo not drawn)	0.1	2.8	-0.4	nt	nt	-1.8
O=C(/C=C/c1cccc([N+](=O)[O-])c1)c1ccco1	-0.1	1.6	2.5	-4.9	nt	0.1
O=C(CN1C(=O)c2cccc3cccc1c23)NCC1CCCO1 (stereo not drawn)	-0.1	-0.5	-1.9	-11.6	nt	15.6*
N#CCCn1cc(/C=N/NC(N)=S)c(-c2ccc(Br)cc2)n1	-0.2	-8.3	55.1*	-4.7	-18.3	-6.0
O=[N+]([O-])c1cccc(/C=C/c2nc(C=Nc3ccc4ccccc4c3)c(O)o2)c1	-0.1	0.6	5.4	nt	nt	11.1*
Cn1c(=O)[nH]c(=O)c2c1nc(NC1CCCC1)n2Cc1ccccc1	0.2	43.8*	31.6	21.6	-21.3	0.2
O=C(COc1ccc(Cl)cc1Cl)Nc1ccc(C(=O)Nc2ccccc2C(=O)O)cc1	0.0	-2.2	-0.2	-21.9	0.2	15.9*
COc1ccc(CCNC(=S)NCCc2ccc(OC)c(OC)c2)cc1OC	0.2	1.0	-0.5	-21.0	6.5	27.1*
Cn1c(=O)c2cc(NC(=O)Cc3cccnc3)ccc2n1-c1ccc2ccccc2c1	-0.2	47.2*	67.8*	nt	nt	nt
CC1CCc2c(sc(/N=C/c3cccnc3)c2C(N)=O)C1 (stereo not drawn)	0.0	-1.7	-3.7	1.2	21.4	11.0*
CC(OC(=O)CCCCCN=C1NS(=O)(=O)c2ccccc21)C(=O)Nc1cc(Cl)cc(Cl)c1 (stereo not drawn)	0.2	-8.4	-1.6	-19.9	2.3	17.8*
CC(=O)c1cccc(Nc2nc(-c3cccnc3)cs2)c1	0.0	5.2	14.3	3.9	nt	1.6
CN(C)Cc1c(C(=O)N/N=C/c2ccccc2OCc2c(F)cccc2Cl)nnn1-c1nonc1N	0.3	-3.0	7.1	-5.3	-2.1	0.8
O=C(Nc1ccc2nsnc2c1)c1ccc2c(c1)OCO2	0.2	2.0	3.0	-5.6	1.0	14.1*
CC1CCN(Cc2c(C(=O)N/N=C/c3ccccc3O)nnn2-c2nonc2N)CC1	0.2	-0.1	1.2	?	-51.2	0.4
O=C(Nc1nc2c(Cl)ccc(Cl)c2s1)C1CC1	0.0	60.6*	-5.9	5.7	-5.6	-2.7
Cc1ccc(-c2n[nH]c(S(C)(=O)=O)c2C#N)cc1	-0.2	1.8	-0.9	1.6	3.7	23.1*

Screening data as filed in PubChem.
